According to ChEMBL document CHEMBL1142984, “Stabilization of G-quadruplex DNA and down-regulation of oncogene c-myc by quindoline derivatives” (J Med Chem, 2007):
The source made the active and inactive calls. The rule behind the calls is not given here.

Legend:
[1] = Inhibition of Pu27-13, 14 oligomer hybridization with Pu27rev at 36 uM by PCR stop assay
Summary of the method: (§1)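 Test oligomer plus complementary strand ([…]) in 1×PCR buffer with 0.16 mM dNTP, 2.5 U Taq and derivative […]. Cycling: 94 C 3 min, then 30 cycles of 94 C 30 s, 58 C 30 s, 72 C 30 s. Products run on 15% nondenaturing polyacrylamide in 1×TBE, silver stained; quadruplex stabilization blocks extension.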

[2] = Stabilization of Pu27 oligomer by inducing G-quadruplex formation assessed as inhibition of hybridization with Pu27rev by PCR stop assay; summary of the method: as §1
[3] = Inhibition of Pu27 oligomer hybridization with Pu27rev at 18 uM by PCR stop assay; summary of the method: as §1
[4] = Inhibition of Pu27 oligomer hybridization with Pu27rev at 36 uM by PCR stop assay; summary of the method: as §1
HepG2 [5] = test: Inhibition of c-myc expression in HepG2 cells at 50 uM; assay type: functional, cell-based; conditions: Homo sapiens
Summary of the method: (§2)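 About 5 × 10^5 Hep G2 cells seeded, treated 24 h after plating with derivative (6.25 to 100 µM) for 24 h. Total RNA extracted and reverse transcribed at 42 C for 60 min. PCR used […], 500 µM dNTPs, 36 cycles (95/50/72 C, 1 min each). Products read on 1.5% agarose against β-actin.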

[6] = Inhibition of Pu27 oligomer hybridization with Pu27rev at 6 uM by PCR stop assay; summary of the method: as §1
Ramos = test: Inhibition of c-myc expression in Ramos cells at 10 uM; assay type: functional, cell-based; conditions: Homo sapiens
Summary of the method: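 Ramos cells (about 1 × 105 seeded) treated with derivative at […] and harvested 24 h later alongside untreated cells. RNA reverse transcribed at 42 C for 60 min. PCR used […], 36 cycles (95/50/72 C, 1 min each). Products resolved on 1.5% agarose.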

HepG2 [7] = test: Growth inhibition in HepG2 cells after 7 days; assay type: functional, cell-based; conditions: Homo sapiens, HepG2, 168 h
Summary of the method: (§3)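 Hep G2 cells in RPMI-1640 with 10% FBS at 37 C, 5% CO2. About 5000 cells seeded; compound ([…], freshly dissolved) added 24 h after plating and re-added at day 5. Cell counts and viability by trypan blue exclusion daily, days 1 to 8. IC50 calculated at days 5 and 7 of treatment.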

HepG2 [8] = test: Growth inhibition in HepG2 cells after 5 days; assay type: functional, cell-based; conditions: Homo sapiens, HepG2, 120 h; summary of the method: as §3
HepG2 [9] = test: Inhibition of c-myc expression in HepG2 cells at 100 uM; assay type: functional, cell-based; conditions: Homo sapiens; summary of the method: as §2

Row | SMILES | Activity [1] | Activity [2] | Activity [3] | Activity [4] | Activity [6] | IC50 (HepG2 [7]) [nM] | IC50 (HepG2 [8]) [nM] | Activity (HepG2 [5]) | Activity (Ramos) | Activity (HepG2 [9])
1 | CN(C)CCNc1c2ccccc2nc2c1[nH]c1ccccc12 | inactive | Active | Active | – | – | – | – | – | – | –
2 | OCCNc1c2ccccc2nc2c1[nH]c1ccccc12 | inactive | Active | – | Active | – | – | – | – | – | –
3 | OCCCNc1c2ccccc2nc2c1[nH]c1ccccc12 | inactive | Active | – | Active | – | 1300 | 1000 | – | Active | Active
4 | CN(C)CCCNc1c2ccccc2nc2c1[nH]c1ccccc12 | inactive | Active | Active | – | – | – | – | – | – | –
5 | OCCCNc1c2ccccc2nc2c1oc1ccccc12 | inactive | Active | – | Active | – | – | – | – | – | –

More lines, main results first:

Row | Activity [1] | Activity [2] | Activity [3] | Activity [4] | Activity [6] | IC50 (HepG2 [7]) [nM] | IC50 (HepG2 [8]) [nM] | SMILES | Activity (HepG2 [5]) | Activity (Ramos) | Activity (HepG2 [9])
6 | inactive | Active | Active | – | – | – | – | CN(C)CCCNc1c2ccccc2nc2c1oc1ccccc12 | – | – | –
7 | inactive | Active | – | – | Active | 300 | 200 | CCN(CC)CCNc1c2ccccc2nc2c1[nH]c1ccccc12 | Active | Active | –
8 | inactive | Active | Active | – | – | – | – | CCN(CC)CCNc1c2ccccc2nc2c1oc1ccccc12 | – | – | –
9 | inactive | Active | – | Active | – | – | – | OCCNc1c2ccccc2nc2c1oc1ccccc12 | – | – | –
10 | inactive | Active | Active | – | – | – | – | CN(C)CCNc1c2ccccc2nc2c1oc1ccccc12 | – | – | –
